Calls of active or inactive are those of the source. The rule behind the calls is not given here.
What was measured:
[1] = Cytotoxicity against human H1299 cells after 3 days by MTS assay; type: functional, cell-based; details: NCI-H1299, 72 h
Method in brief: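 H1299 NSCLC cells seeded at 5 × 10³ cells/well, treated next day with graded concentrations (0.1% DMSO as dilution control); proliferation read by MTS after 3 days; at least three replicate wells; IC50 taken as mean of triplicate experiments.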

[2] = organism: Danio rerio; experiment: Toxicity in transgenic zebrafish embryos assessed as effect on viability at 50 nM to 1.25 uM after 74 hrs; type: organism-based; details: in vivo, 0.05 µM
Method in brief: (§1)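 Zebrafish embryos exposed from 24 hpf to 50 nM–1.25 μM in Danieau's solution (pigmentation blocked with 1-phenyl-2-thiourea at 12 hpf); solution washed out at 48 hpf, then scored for viability and gross morphological abnormalities.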

[3] = organism: Danio rerio; experiment: Toxicity in transgenic zebrafish embryos assessed as effect on growth at 50 nM to 1.25 uM after 74 hrs; type: organism-based; details: in vivo, 0.05 µM; method in brief: as §1
[4] = organism: Danio rerio; experiment: Toxicity in transgenic zebrafish embryos assessed as developmental deffect at 50 nM to 1.25 uM after 24 hrs; type: organism-based; details: in vivo, 0.05 µM; method in brief: as §1
[5] = organism: Danio rerio; experiment: Toxicity in transgenic zebrafish embryos assessed as developmental deffect at 10 uM after 24 hrs; type: organism-based; details: in vivo
[6] = molecular target: Heat shock protein HSP 90-beta (Homo sapiens) (UniProt P08238); experiment: Inhibition of HSP90 in human H1299 cells assessed as reduction of HIF1alpha level treated for 72 hrs followed by incubated for 12 hrs under hypoxia condition by Western blot analysis; type: cell-based
Method in brief: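 H1299 cells left untreated or exposed to test agents at each concentration for 72 h, then held under hypoxia (1% O₂) for 12 h; lysates immunoblotted with monoclonal anti-HIF-1α antibody.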

[7] = organism: Danio rerio; experiment: Antiangiogenic activity in transgenic zebrafish embryos
[8] = organism: Danio rerio; experiment: Antiangiogenic activity in transgenic zebrafish at 0.05 to 1.25 uM up to 72 hrs; type: functional, organism-based
Method in brief: (§2)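 Tg(fli:EGFP)^y1 embryos, treated with 1-phenyl-2-thiourea at 12 hpf to block pigmentation, placed in Danieau's solution ± test agents (50, 250, 1250 nM) at 24 hpf; solution washed out at 48 hpf; subintestinal vessels imaged in 72 hpf larvae against DMSO control.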

[9] = organism: Danio rerio; experiment: Toxicity in transgenic zebrafish embryos assessed as effect on viability after 24 hrs; type: organism-based; details: in vivo
Method in brief: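 Tg(fli:EGFP)y1 zebrafish embryos, with pigment suppressed by 1-phenyl-2-thiourea from 12 hpf, were placed at 24 hpf in Danieau's solution with or without compound (50 nM to 1.25 μM). The solution was washed out at 48 hpf, and embryos were examined for viability and gross morphological abnormalities, with DMSO as the control.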

[10] = organism: Danio rerio; experiment: Antiangiogenic activity in transgenic zebrafish at 50 nM up to 72 hrs; type: functional, organism-based; method in brief: as §2
[11] = organism: Danio rerio; experiment: Toxicity in transgenic zebrafish embryos assessed as developmental deffect at 50 nM to 10 uM after 24 hrs; type: organism-based; details: in vivo, 0.05 µM
Method in brief: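 Tg(fli:EGFP)y1 zebrafish embryos were exposed dose-dependently from 50% epiboly (5.3 hpf) across 50 nM to 10 μM, then scored for developmental defects. Pigmentation was blocked with 1-phenyl-2-thiourea at 12 hpf, and compounds were given in Danieau's solution, with DMSO as the negative control.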

[12] = organism: Danio rerio; experiment: Antiangiogenic activity in transgenic zebrafish assessed as depletion of subintestinal veins at 50 nM to 1250 nM after 72 hrs; type: functional, organism-based; method in brief: as §2
[13] = molecular target: Heat shock protein HSP 90-beta (Homo sapiens) (UniProt P08238); experiment: Inhibition of HSP90 binding to HIF1alpha in human H1299 cells at 12.5 uM after 30 mins by immunoprecipitation and immunoblotting analysis in presence of ATP; type: cell-based; details: 1.25 uM, in the assay text read “1.25 uM” for “12.5 uM”
Method in brief: (§3)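 Cell-free format: lysates of H1299 cells pretreated with 100 μM CoCl₂ for 5 h, incubated with compound at 1.25 μM, with or without 20 mM ATP, 30 min at 37 °C. HIF-1α immunoprecipitated (antibody overnight, 4 °C; protein G-agarose 2 h, 4 °C), resolved on 6% SDS-PAGE, blotted for HSP90.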

[14] = molecular target: Heat shock protein HSP 90-beta (Homo sapiens) (UniProt P08238); experiment: Inhibition of HSP90 binding to HIF1alpha in human H1299 cells at 12.5 uM after 30 mins by immunoprecipitation and immunoblotting analysis; type: cell-based; details: 1.25 uM, in the assay text read “1.25 uM” for “12.5 uM”; method in brief: as §3
[15] = organism: Danio rerio; experiment: Antiangiogenic activity in transgenic zebrafish assessed as depletion of subintestinal veins after 72 hrs; type: functional, organism-based; method in brief: as §2

Chain of Heat shock protein HSP 90-beta (Homo sapiens) (P08238 whole entry): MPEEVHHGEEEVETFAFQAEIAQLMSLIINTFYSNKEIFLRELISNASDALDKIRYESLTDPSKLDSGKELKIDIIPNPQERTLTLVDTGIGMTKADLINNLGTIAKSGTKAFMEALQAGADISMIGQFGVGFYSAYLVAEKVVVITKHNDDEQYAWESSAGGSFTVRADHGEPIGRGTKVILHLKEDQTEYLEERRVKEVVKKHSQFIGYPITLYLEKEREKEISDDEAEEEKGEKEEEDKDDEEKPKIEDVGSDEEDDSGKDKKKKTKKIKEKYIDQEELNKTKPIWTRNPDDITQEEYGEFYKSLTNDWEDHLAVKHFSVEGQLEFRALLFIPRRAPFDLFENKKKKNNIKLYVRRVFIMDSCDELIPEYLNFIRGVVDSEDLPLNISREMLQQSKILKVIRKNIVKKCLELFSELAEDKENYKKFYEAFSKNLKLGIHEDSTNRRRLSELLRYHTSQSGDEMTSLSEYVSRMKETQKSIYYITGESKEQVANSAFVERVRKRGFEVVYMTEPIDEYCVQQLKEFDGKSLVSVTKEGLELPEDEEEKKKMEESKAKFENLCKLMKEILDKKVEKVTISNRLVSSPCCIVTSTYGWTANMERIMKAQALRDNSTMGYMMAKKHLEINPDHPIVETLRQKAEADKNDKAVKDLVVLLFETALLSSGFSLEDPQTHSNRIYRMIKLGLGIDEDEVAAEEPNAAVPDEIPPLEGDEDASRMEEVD

Structure (SMILES)	IC50 [1]	other results
COc1cc2c(cc1OC)C1=Cc3ccc4c(c3O[C@@H]1CO2)C=CC(C)(C)O4	> 500 µM	
COc1ccc(C2(C(=O)c3ccc4c(c3OC)C=CC(C)(C)O4)CC2)cc1OC	102 µM	
COc1ccc(C(C)C(=O)c2ccc3c(c2OC)C=CC(C)(C)O3)cc1OC (racemic)	0.73 µM	
COc1cc2c(cc1OC)[C@@H]1[C@H](OCc3ccccc3)c3ccc4c(c3O[C@@H]1CO2)C=CC(C)(C)O4	> 500 µM	
CO/N=C1\c2ccc3c(c2O[C@@H]2COc4cc(OC)c(OC)cc4[C@H]12)C=CC(C)(C)O3	4.3 µM	
COc1ccc([C@@H](C)C(=O)c2ccc3c(c2OC)C=CC(C)(C)O3)cc1OC	1.3 µM	Activity [2]: Non-toxic; Activity [3]: Non-toxic; Activity [4]: Non-toxic; Activity [5]: Toxic; inhibition [6]: Active; Activity [7]: Dose-dependent effect
COc1cc2c(cc1OC)[C@@H]1C(=O)c3ccc4c(c3O[C@@H]1CO2)CCC(C)(C)O4	0.14 µM	
COc1ccc(C2COc3c(ccc4c3C=CC(C)(C)O4)C2=O)cc1OC (racemic)	4.5 µM	
COc1cc2c(cc1OC)[C@@H]1[C@H](OC(C)=O)c3ccc4c(c3O[C@@H]1CO2)C=CC(C)(C)O4	0.68 µM	
COc1cc2c(cc1OC)[C@@H]1/C(=N/O)c3ccc4c(c3O[C@@H]1CO2)C=CC(C)(C)O4	0.3 µM	
COc1cc2c(cc1O)OC[C@H]1Oc3c(ccc4c3C=CC(C)(C)O4)C(=O)[C@@H]21	0.87 µM	
COc1cc2c(cc1OC)[C@@H]1[C@H](OC(N)=O)c3ccc4c(c3O[C@@H]1CO2)C=CC(C)(C)O4	0.11 µM	Activity [8]: inactive; inhibition [6]: Active
COc1cc2c(cc1OC)[C@@H]1C(=O)c3ccc(OCc4ccccc4)c(CC=C(C)C)c3O[C@@H]1CO2	> 500 µM	
COc1cc2c(cc1OC)[C@@H]1Cc3ccc4c(c3O[C@@H]1CO2)C=CC(C)(C)O4	4.2 µM	
COc1cc2c(cc1OC)[C@@H]1C(=O)c3ccc(OC(C)=O)c(CC=C(C)C)c3O[C@@H]1CO2	> 500 µM	
COc1ccc(CC(=O)c2ccc3c(c2)C=CC(C)(C)O3)cc1OC	1 µM	
COc1cc2c(cc1OC)C(C(=O)c1ccc3c(c1)C=CC(C)(C)O3)CCO2 (racemic)	3.8 µM	

Structure (SMILES)	IC50 [1]	other results
COc1cc2c(cc1OC)[C@@H]1C(=O)c3ccc(O)c(CC=C(C)C)c3O[C@@H]1CO2 [ROTENONIC ACID]	9.8 µM	
COc1cc2c(cc1OC)[C@@H]1C(=O)c3ccc4c(c3O[C@@H]1CO2)C=CC(C)(C)O4 [DEGUELIN]	0.11 µM	Activity [9]: Dose-dependent effect; Activity [10]: inactive; Activity [11]: Toxic
COc1cc2c(cc1OC)[C@@H]1C(=O)c3ccc(OC)c(CC=C(C)C)c3O[C@@H]1CO2 [ROTENONIC ACID, METHYL ETHER]	5.2 µM	
COc1cc2c(cc1OC)[C@@H]1[C@H](O)c3ccc4c(c3O[C@@H]1CO2)C=CC(C)(C)O4	0.01 µM	Activity [8]: inactive; inhibition [6]: Active
COc1cc2c(cc1OC)[C@@H]1[C@H](OC)c3ccc4c(c3O[C@@H]1CO2)C=CC(C)(C)O4	4.1 µM	
C=CCOc1ccc2c(c1CC=C(C)C)O[C@@H]1COc3cc(OC)c(OC)cc3[C@@H]1C2=O	> 500 µM	
CCO[C@@H]1c2ccc3c(c2O[C@@H]2COc4cc(OC)c(OC)cc4[C@H]12)C=CC(C)(C)O3	9.8 µM	
COc1cc2c(cc1OC)[C@@H]1C(=O)c3ccc4c(c3O[C@@H]1CO2)C(O)C(O)C(C)(C)O4 (some centres undefined)	> 500 µM	
COc1ccc([C@H](C)C(=O)c2ccc3c(c2OC)C=CC(C)(C)O3)cc1OC	0.49 µM	Activity [2]: Non-toxic; Activity [12]: Active; Activity [3]: Non-toxic; Activity [4]: Non-toxic; Activity [5]: Toxic; inhibition [13]: inactive; inhibition [14]: Active; inhibition [6]: Active; Activity [7]: Dose-dependent effect
COc1ccc(CC(=O)c2ccc3c(c2OC)C=CC(C)(C)O3)cc1OC	0.14 µM	Activity [2]: Non-toxic; Activity [15]: Dose-dependent effect; Activity [3]: Non-toxic; Activity [4]: Non-toxic; Activity [5]: Toxic; inhibition [13]: inactive; inhibition [14]: Active; inhibition [6]: Active; Activity [7]: Dose-dependent effect
COc1cc2c(cc1OC)-c1c(oc3c4c(ccc3c1=O)OC(C)(C)C=C4)CO2 [DEHYDRODEGUELIN]	> 500 µM	
COc1cc2c(cc1O)[C@@H]1C(=O)c3ccc4c(c3O[C@@H]1CO2)C=CC(C)(C)O4	0.97 µM	
CC1(C)C=Cc2c(ccc3c2O[C@@H]2COc4cc(O)c(O)cc4[C@@H]2C3=O)O1	10.1 µM	
COc1cc2c(cc1OC)[C@@H]1/C(=N/OCc3ccccc3)c3ccc4c(c3O[C@@H]1CO2)C=CC(C)(C)O4	> 500 µM	
CCCO[C@@H]1c2ccc3c(c2O[C@@H]2COc4cc(OC)c(OC)cc4[C@H]12)C=CC(C)(C)O3	10.5 µM	
COc1ccc(C(C)(C)C(=O)c2ccc3c(c2OC)C=CC(C)(C)O3)cc1OC	3.2 µM	
